# Results of several laboratories.
# Compare with care: the assays were run in different laboratories. pIC50: −log10 of the molar value.
# Cell line: MDA-MB-231
# Read-out: cell growth or viability
SMILES,method,time,quantity,result
O=C(Nc1ccccc1)Nc1ccc(Oc2nc3ccccc3n3cnnc23)cc1,MTT,24 h,pIC50,< 4.17
Cc1ccc(S(=O)(=O)n2cc(/C=N/NC(=O)Cc3ccccc3C(F)(F)F)c3ccccc32)cc1,MTT,48 h,pIC50,4.70
O=C1Nc2ccccc2/C1=N/N=C/c1cccc([N+](=O)[O-])c1,MTT,24 h,IC50,38.3 µg/mL
Cc1ccc(S(=O)(=O)n2cc(/C=N/NC(=O)Cc3cc(F)cc(F)c3)c3ccccc32)cc1,MTT,48 h,pIC50,4.49
Nc1ccn([C@@H]2O[C@H](CO)[C@@H](O)C2(F)F)c(=O)n1,MTT,48 h,IC50,4.07 µg/mL
Nc1nc2cc(CC[C@H]3C[C@@H](n4ccc5c(N)ncnc54)[C@H](O)[C@@H]3O)ccc2cc1Br,CCK-8,72 h,pIC50,< 4.00
Cc1ccc(S(=O)(=O)n2cc(/C=N/NC(=O)c3ccc([N+](=O)[O-])cc3)c3ccccc32)cc1,MTT,48 h,pIC50,4.41
COc1cccc2c1C(=O)c1c(O)c3c(c(O)c1C2=O)C[C@@](O)(C(=O)CO)C[C@@H]3O[C@H]1C[C@H](N)[C@H](O)[C@H](C)O1,MTT,24 h,pIC50,5.22
O=C(Nc1ccc(Oc2nc3ccccc3n3cnnc23)cc1)Nc1cccc(Cl)c1,MTT,24 h,pIC50,4.47
COc1ccccc1-n1cc(CNC(=O)[C@@]2(C)[C@H](O)CC[C@@]3(C)[C@H]2CC[C@]2(C)[C@@H]3C(=O)C[C@@H]3[C@@H]4[C@@H](C)[C@H](C)CC[C@]4(C)CC[C@]32C)nn1,MTT,24 h,pIC50,4.15
Cc1ccc(S(=O)(=O)n2cc(/C=N/NC(=O)c3ccco3)c3ccccc32)cc1,MTT,48 h,pIC50,4.53
S=C(N/N=C/c1cccc2cc3ccccc3nc12)Nc1ccccc1,MTT,48 h,pIC50,< 4.30
C[C@H]1[C@H](C)CC[C@]2(C)CC[C@]3(C)C(=CC(=O)[C@@H]4[C@@]5(C)CC[C@@H](O)[C@](C)(C(=O)NCc6cn(-c7ccccc7C(F)(F)F)nn6)[C@@H]5CC[C@]43C)[C@H]12,MTT,24 h,pIC50,4.16
Cc1ccc(S(=O)(=O)n2cc(/C=N/NC(=O)c3ccc(C(F)(F)F)cc3)c3ccccc32)cc1,MTT,48 h,pIC50,4.72
Cc1cc(NS(=O)(=O)c2ccc(NC(=O)/C(C#N)=C/c3ccc(N4CCCCC4)cc3)cc2)no1,MTT,48 h,pIC50,4.70
C[C@H]1[C@H](C)CC[C@]2(C)CC[C@]3(C)C(=CC(=O)[C@@H]4[C@@]5(C)CC[C@@H](O)[C@](C)(C(=O)NCc6cn(-c7ccccc7)nn6)[C@@H]5CC[C@]43C)[C@H]12,MTT,24 h,pIC50,3.99
CC(C)CNC(=S)N/N=C/c1cccc2cc3ccccc3nc12,MTT,48 h,pIC50,< 4.30
COc1ccccc1/C=N/N=C1\C(=O)Nc2ccccc21,MTT,24 h,IC50,41.2 µg/mL
CCCc1cc2cc(-n3nc(C)c4c3CC(C)(C)CC4=O)cc(N3CCC(O)CC3)c2c(=O)[nH]1,MTS,,pIC50,5.42
COc1cccc(NC(=S)N/N=C/c2cccc3cc4ccccc4nc23)c1,MTT,48 h,pIC50,< 4.30
COc1cc([C@@H]2c3cc4c(cc3[C@@H](O[C@@H]3O[C@@H]5CO[C@@H](C)O[C@H]5[C@H](O)[C@H]3O)[C@H]3COC(=O)[C@H]23)OCO4)cc(OC)c1O,SRB,72 h,pIC50,5.48
O=c1[nH]cc(F)c(=O)[nH]1,MTT,48 h,pIC50,4.91
Cc1ccc(S(=O)(=O)n2cc(/C=N/NC(=O)c3cc4ccccc4cc3O)c3ccccc32)cc1,MTT,48 h,pIC50,4.79
CC(C)=CCc1ncc(/C=C2\NC(=O)[C@H](C(C)C)NC2=O)[nH]1,SRB,,pIC50,< 4.82
CCCNC(=S)N/N=C/c1cccc2cc3ccccc3nc12,MTT,48 h,pIC50,< 4.30
Cc1ccc(C(C)C)c(OC2=C(Cl)C(=O)c3ccccc3C2=O)c1,MTT,24 h,IC50,60 µg/mL
C[C@H]1[C@H](C)CC[C@]2(C(=O)O)CC[C@]3(C)C(=CC[C@@H]4[C@@]5(C)CC[C@H](O)C(C)(C)[C@@H]5CC[C@]43C)[C@H]12,MTT,24 h,pIC50,4.82
CC(=O)O[C@@]12CO[C@@H]1C[C@H](O)[C@@]1(C)C(=O)[C@H](O)C3=C(C)[C@@H](OC(=O)[C@H](O)[C@@H](NC(=O)OC(C)(C)C)c4ccccc4)C[C@@](O)([C@@H](OC(=O)c4ccccc4)[C@H]21)C3(C)C,MTT,24 h,IC50,> 50 µg/mL
COc1cc([C@@H]2c3cc4c(cc3[C@@H](O[C@@H]3O[C@@H]5CO[C@@H](C)O[C@H]5[C@H](O)[C@H]3O)[C@H]3COC(=O)[C@H]23)OCO4)cc(OC)c1O,MTT,48 h,pIC50,4.67
CC(C)[C@@H]1NC(=O)[C@H](Cc2c[nH]cn2)NC1=O,SRB,,pIC50,< 4.82
C[C@H]1[C@H](C)CC[C@]2(C)CC[C@]3(C)C(=CC(=O)[C@@H]4[C@@]5(C)CC[C@@H](O)[C@](C)(C(=O)NCc6cn(-c7cccc(Br)c7)nn6)[C@@H]5CC[C@]43C)[C@H]12,MTT,24 h,pIC50,4.21
Cc1sc2c(c1C)C(c1ccc(Cl)cc1)=N[C@@H](CC(=O)NCCCCNC(=O)COc1cccc3c1C(=O)N(C1CCC(=O)NC1=O)C3=O)c1nnc(C)n1-2 (stereo partly shown),CCK-8,72 h,pIC50,5.94
CO[C@H]1[C@H](O[C@H]([C@H]2O[C@@H](n3ccc(=O)[nH]c3=O)[C@H](O)[C@@H]2O)[C@H](NCCCNC(=O)[C@@H](NC(=O)[C@@H](NC(=O)N[C@H](C(=O)O)C(C)C)[C@@H]2CCN=C(N)N2)[C@@H](OC(=O)CCCCCCCCCCCCN(O)C(=N)N)C(C)C)C(=O)O)O[C@H](CN)[C@H]1O,WST-1,,pIC50,6.01
Cc1ccc(S(=O)(=O)n2cc(/C=N/NC(=O)c3cccnc3)c3ccccc32)cc1,MTT,48 h,pIC50,4.74
COc1ccc(-n2cc(CNC(=O)[C@@]3(C)[C@H](O)CC[C@@]4(C)[C@H]3CC[C@]3(C)[C@@H]4C(=O)C=C4[C@@H]5[C@@H](C)[C@H](C)CC[C@]5(C)CC[C@]43C)nn2)cc1,MTT,24 h,pIC50,4.12
Cc1cc(NS(=O)(=O)c2ccc(NC(=O)/C(C#N)=C/c3cccnc3)cc2)no1,MTT,48 h,pIC50,3.73
COc1cccc2c1C(=O)c1c(O)c3c(c(O)c1C2=O)C[C@@](O)(C(=O)CO)C[C@@H]3O[C@H]1C[C@H](N)[C@H](O)[C@H](C)O1,SRB,,pIC50,6.74
